The values below come from ChEMBL document CHEMBL4229344 (Eur J Med Chem, 2018).

For data set [1], the target named is Serine/threonine-protein kinase Nek7 (Homo sapiens) (UniProt Q8TDX7). As to the kind of experiment: Binding affinity to wild-type human full length NEK7 (M1 to S302 residues) expressed in bacterial expression system assessed as residual binding level at 1 uM by Kinomescan method relative to control. The method, boiled down: (§1)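 Single-concentration KINOMEscan (DiscoverX) binding screen at 1 μM against a panel of 468 purified kinases and mutants. The read-out is binding relative to control.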

Data set [2] deals with Serine/threonine-protein kinase Nek3 (Homo sapiens) (UniProt P51956). The data set can be described thus: Binding affinity to wild-type human full length NEK3 (M1 to R506 residues) expressed in mammalian expression system assessed as residual binding level at 1 uM by Kinomescan method relative to control. In a few lines: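 KINOMEscan competition binding against 468 purified kinases/mutants, test compound at 1 µM; residual binding relative to control.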
Chain of Serine/threonine-protein kinase Nek3 (Homo sapiens) (P51956 whole entry, the tested form may be a part): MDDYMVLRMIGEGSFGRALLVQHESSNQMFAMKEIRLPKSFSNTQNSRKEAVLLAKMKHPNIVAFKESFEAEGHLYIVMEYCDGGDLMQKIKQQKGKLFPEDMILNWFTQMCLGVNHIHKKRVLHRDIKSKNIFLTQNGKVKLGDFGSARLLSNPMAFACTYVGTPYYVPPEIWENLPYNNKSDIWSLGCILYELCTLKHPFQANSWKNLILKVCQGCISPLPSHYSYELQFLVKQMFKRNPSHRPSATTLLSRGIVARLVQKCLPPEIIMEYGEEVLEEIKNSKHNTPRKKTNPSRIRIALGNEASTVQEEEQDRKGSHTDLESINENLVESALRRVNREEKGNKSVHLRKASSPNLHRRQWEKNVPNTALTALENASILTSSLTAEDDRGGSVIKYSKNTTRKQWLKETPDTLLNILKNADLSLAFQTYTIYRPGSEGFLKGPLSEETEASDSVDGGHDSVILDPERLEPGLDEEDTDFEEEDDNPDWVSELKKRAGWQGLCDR

Data set [3] addresses Dual specificity protein kinase TTK (Homo sapiens) (UniProt P33981). As to the kind of experiment: Binding affinity to wild-type human partial length TTK (N505 to V798 residues) expressed in bacterial expression system assessed as residual binding level at 1 uM by Kinomescan method relative to control.
The target of data set [4] is Tyrosine-protein kinase receptor UFO (Homo sapiens) (UniProt P30530). As to the kind of experiment: Binding affinity to wild-type human partial length AXL (R497 to Y821 residues) expressed in bacterial expression system assessed as residual binding level at 1 uM by Kinomescan method relative to control. The method, boiled down:
as §1

Data set [5] relates to Tyrosine-protein kinase ABL1 (Homo sapiens), P00519 [F317I]. As to the kind of experiment: Binding affinity to human phosphorylated ABL1 F317I mutant (S229 to K512 residues) expressed in mammalian expression system assessed as residual binding level at 1 uM by Kinomescan method relative to control. In a few lines: (§2)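 Single-concentration (1 μM) competition-binding screen run by KINOMEscan against a panel of 468 purified kinases and mutants. The read-out is the relative binding activity of the test compound to each kinase.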

Data set [6] addresses BMP-2-inducible protein kinase (Homo sapiens) (UniProt Q9NSY1). As to the kind of experiment: Binding affinity to wild-type human partial length BIKE (S34 to N329 residues) expressed in bacterial expression system assessed as residual binding level at 1 uM by Kinomescan method relative to control. The method, boiled down: as §1
Data set [7] has as its target Serine/threonine-protein kinase Nek11 (Homo sapiens) (UniProt Q8NG66). The data set can be described thus: Binding affinity to wild-type human partial length NEK11 (M1 to E313 residues) expressed in mammalian expression system assessed as residual binding level at 1 uM by Kinomescan method relative to control.
In data set [8] the target is Cyclin-dependent kinase 17 (Homo sapiens) (UniProt Q00537). The data set can be described thus: Binding affinity to wild-type human full length PCTK2 (M1 to F523 residues) expressed in bacterial expression system assessed as residual binding level at 1 uM by Kinomescan method relative to control. In a few lines:
as §1

Data set [9] addresses Glycogen synthase kinase-3 alpha (Homo sapiens) (UniProt P49840). The data set can be described thus: Binding affinity to wild-type human full length GSK3A (M1 to S483 residues) expressed in bacterial expression system assessed as residual binding level at 1 uM by Kinomescan method relative to control. The method, boiled down: as §2
In data set [10] the target is Serine/threonine-protein kinase ULK1 (Homo sapiens) (UniProt O75385). As to the kind of experiment: Binding affinity to wild-type human partial length ULK1 (M1 to T309 residues) expressed in mammalian expression system assessed as residual binding level at 1 uM by Kinomescan method relative to control.
Chain of Serine/threonine-protein kinase ULK1 (Homo sapiens) (O75385 whole entry, the tested form may be a part): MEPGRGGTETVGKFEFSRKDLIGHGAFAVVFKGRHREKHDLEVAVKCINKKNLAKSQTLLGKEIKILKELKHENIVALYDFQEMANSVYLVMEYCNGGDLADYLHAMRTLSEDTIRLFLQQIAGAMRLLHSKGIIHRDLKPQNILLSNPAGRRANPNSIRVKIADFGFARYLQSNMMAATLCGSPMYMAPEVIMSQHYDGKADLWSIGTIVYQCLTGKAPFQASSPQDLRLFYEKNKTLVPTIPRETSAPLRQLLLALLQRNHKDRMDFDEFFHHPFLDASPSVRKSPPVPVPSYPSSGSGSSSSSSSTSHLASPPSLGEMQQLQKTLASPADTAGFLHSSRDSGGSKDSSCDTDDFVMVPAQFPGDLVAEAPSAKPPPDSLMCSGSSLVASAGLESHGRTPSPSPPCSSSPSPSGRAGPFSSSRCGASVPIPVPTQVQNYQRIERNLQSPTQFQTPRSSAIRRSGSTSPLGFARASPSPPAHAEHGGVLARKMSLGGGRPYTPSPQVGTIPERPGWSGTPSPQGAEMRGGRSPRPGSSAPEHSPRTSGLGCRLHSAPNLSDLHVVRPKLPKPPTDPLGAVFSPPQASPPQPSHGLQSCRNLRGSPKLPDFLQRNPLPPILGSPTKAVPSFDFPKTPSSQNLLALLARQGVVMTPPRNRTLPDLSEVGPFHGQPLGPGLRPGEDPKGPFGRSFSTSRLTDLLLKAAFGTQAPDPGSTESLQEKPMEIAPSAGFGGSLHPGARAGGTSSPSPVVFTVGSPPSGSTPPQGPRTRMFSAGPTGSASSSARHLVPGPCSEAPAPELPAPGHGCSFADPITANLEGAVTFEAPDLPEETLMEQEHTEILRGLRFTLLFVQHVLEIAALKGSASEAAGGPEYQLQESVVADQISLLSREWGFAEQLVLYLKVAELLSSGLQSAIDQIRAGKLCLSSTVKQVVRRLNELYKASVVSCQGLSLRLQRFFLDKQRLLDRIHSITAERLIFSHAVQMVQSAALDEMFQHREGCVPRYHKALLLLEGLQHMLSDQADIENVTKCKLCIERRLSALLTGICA
The target in data set [11] is Platelet-derived growth factor receptor alpha (Homo sapiens, UniProt P16234). The data set can be described thus: Inhibition of PDGFRalpha in human EOL-1 cells assessed as decrease in STAT5 phosphorylation at Y694 residue after 2 hrs in presence of PDGF-AA by Western blot analysis. It counts as cell-based. On the technique in general: A western blot detects proteins with antibodies after separation by electrophoresis.

Data set [12] deals with Megakaryocyte-associated tyrosine-protein kinase (Homo sapiens) (UniProt P42679). The data set can be described thus: Binding affinity to wild-type human full length CTK (M43 to P508 residues) expressed in mammalian expression system assessed as residual binding level at 1 uM by Kinomescan method relative to control. The method, boiled down: as §2
The target of data set [13] is Dual specificity mitogen-activated protein kinase kinase 2 (Homo sapiens) (UniProt P36507). As to the kind of experiment: Binding affinity to wild-type human full length MEK2 (M1 to V400 residues) expressed in mammalian expression system assessed as residual binding level at 1 uM by Kinomescan method relative to control. The method, boiled down: as §1
The target of data set [14] is Myosin-IIIb (Homo sapiens) (UniProt Q8WXR4). The data set can be described thus: Binding affinity to wild-type human partial length MYO3B (M1 to D357 residues) expressed in bacterial expression system assessed as residual binding level at 1 uM by Kinomescan method relative to control.
Data set [15] deals with Dual specificity testis-specific protein kinase 1 (Homo sapiens) (UniProt Q15569). The data set can be described thus: Binding affinity to wild-type human full length TESK1 (R37 to S626 residues) expressed in bacterial expression system assessed as residual binding level at 1 uM by Kinomescan method relative to control. The method, boiled down:
as §1

For data set [16], the system named is Tyrosine-protein kinase ABL1 (Homo sapiens), P00519 [Q252H]. The data set can be described thus: Binding affinity to human phosphorylated ABL1 Q252H mutant expressed in mammalian expression system assessed as residual binding level at 1 uM by Kinomescan method relative to control. The method, boiled down: as §2
Data set [17] in a line: AUC (0 to t) in Sprague-Dawley rat at 10 mg/kg, po. It counts as ADME, organism-based. As to conditions: in vivo. In a few lines: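 Male Sprague-Dawley rats (6–8 weeks) fasted overnight, dosed IV or orally; compound dissolved in 5% DMSO/40% PEG400/55% saline (dosing solution 1 mg/mL). Blood (~0.2 mL) from jugular vein into heparin; IV sampling 1 min–8 h, oral 5 min–24 h. Plasma separated by centrifugation at 2–8 °C, stored at −80 °C until analysis.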

The target in data set [18] is Serine/threonine-protein kinase/endoribonuclease IRE1 (Homo sapiens) (UniProt O75460). The data set can be described thus: Binding affinity to wild-type human partial length ERN1 (S551 to E852 residues) expressed in mammalian expression system assessed as residual binding level at 1 uM by Kinomescan method relative to control.
Data set [19] addresses Serine/threonine-protein kinase TAO3 (Homo sapiens) (UniProt Q9H2K8). The data set can be described thus: Binding affinity to wild-type human partial length TAOK3 (M1 to T316 residues) expressed in mammalian expression system assessed as residual binding level at 1 uM by Kinomescan method relative to control.
Data set [20] has as its target Serine/threonine-protein kinase Sgk2 (Homo sapiens) (UniProt Q9HBY8). The data set can be described thus: Binding affinity to wild-type human partial length SGK2 (L54 to C427 residues) expressed in mammalian expression system assessed as residual binding level at 1 uM by Kinomescan method relative to control.
Data set [21] addresses Protein kinase C iota type (Homo sapiens) (UniProt P41743). The data set can be described thus: Binding affinity to wild-type human partial length PRKCI (H215 to V587 residues) expressed in mammalian expression system assessed as residual binding level at 1 uM by Kinomescan method relative to control.
For data set [22], the target named is Serine/threonine-protein kinase TBK1 (Homo sapiens) (UniProt Q9UHD2). The data set can be described thus: Binding affinity to wild-type human full length TBK1 (M1 to L729 residues) expressed in mammalian expression system assessed as residual binding level at 1 uM by Kinomescan method relative to control. The method, boiled down:
as §1

Chain of Dual specificity testis-specific protein kinase 1 (Homo sapiens) (Q15569 whole entry, looked up, the tested form may be a part): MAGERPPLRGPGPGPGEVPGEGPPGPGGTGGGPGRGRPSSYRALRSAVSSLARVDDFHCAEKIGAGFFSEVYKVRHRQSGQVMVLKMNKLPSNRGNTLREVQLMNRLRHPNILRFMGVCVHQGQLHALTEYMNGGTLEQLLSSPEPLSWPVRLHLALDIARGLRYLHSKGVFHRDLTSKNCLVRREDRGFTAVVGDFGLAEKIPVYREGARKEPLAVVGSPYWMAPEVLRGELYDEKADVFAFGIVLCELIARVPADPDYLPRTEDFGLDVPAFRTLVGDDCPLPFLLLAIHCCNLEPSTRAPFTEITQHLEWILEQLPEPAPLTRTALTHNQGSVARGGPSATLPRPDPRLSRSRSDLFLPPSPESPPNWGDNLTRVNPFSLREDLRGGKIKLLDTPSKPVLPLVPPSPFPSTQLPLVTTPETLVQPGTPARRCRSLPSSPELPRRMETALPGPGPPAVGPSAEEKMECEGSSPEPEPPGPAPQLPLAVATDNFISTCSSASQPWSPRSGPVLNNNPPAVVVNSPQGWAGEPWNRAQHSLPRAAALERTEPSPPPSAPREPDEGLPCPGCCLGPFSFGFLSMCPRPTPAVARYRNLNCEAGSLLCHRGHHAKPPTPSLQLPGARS
Chain of Tyrosine-protein kinase receptor UFO (Homo sapiens) (P30530 whole entry, the tested form may be a part): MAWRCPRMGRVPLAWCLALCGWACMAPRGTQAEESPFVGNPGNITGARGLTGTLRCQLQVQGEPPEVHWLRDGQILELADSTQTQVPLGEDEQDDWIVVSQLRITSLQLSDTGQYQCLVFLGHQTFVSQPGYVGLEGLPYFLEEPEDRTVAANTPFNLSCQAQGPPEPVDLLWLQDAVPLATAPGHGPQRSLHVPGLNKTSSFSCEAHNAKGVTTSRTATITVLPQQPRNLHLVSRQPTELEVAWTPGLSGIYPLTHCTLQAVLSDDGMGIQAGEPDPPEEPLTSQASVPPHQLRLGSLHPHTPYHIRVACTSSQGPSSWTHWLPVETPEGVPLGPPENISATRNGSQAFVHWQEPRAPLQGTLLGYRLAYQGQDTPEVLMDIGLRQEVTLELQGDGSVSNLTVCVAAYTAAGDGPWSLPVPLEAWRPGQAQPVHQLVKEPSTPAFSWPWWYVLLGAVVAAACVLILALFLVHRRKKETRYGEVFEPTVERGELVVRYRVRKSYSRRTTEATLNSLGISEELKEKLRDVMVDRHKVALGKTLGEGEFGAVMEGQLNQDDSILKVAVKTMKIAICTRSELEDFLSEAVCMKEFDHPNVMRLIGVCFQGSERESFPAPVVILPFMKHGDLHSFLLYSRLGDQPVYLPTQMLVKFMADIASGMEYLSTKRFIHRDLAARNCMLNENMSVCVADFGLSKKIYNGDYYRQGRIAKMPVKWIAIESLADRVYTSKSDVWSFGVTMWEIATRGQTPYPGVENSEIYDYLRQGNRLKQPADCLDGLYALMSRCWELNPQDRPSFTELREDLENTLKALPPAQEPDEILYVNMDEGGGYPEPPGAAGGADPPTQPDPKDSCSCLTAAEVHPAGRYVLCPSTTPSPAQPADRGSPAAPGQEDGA
Chain of Dual specificity protein kinase TTK (Homo sapiens) (P33981 whole entry, the tested form may be a part): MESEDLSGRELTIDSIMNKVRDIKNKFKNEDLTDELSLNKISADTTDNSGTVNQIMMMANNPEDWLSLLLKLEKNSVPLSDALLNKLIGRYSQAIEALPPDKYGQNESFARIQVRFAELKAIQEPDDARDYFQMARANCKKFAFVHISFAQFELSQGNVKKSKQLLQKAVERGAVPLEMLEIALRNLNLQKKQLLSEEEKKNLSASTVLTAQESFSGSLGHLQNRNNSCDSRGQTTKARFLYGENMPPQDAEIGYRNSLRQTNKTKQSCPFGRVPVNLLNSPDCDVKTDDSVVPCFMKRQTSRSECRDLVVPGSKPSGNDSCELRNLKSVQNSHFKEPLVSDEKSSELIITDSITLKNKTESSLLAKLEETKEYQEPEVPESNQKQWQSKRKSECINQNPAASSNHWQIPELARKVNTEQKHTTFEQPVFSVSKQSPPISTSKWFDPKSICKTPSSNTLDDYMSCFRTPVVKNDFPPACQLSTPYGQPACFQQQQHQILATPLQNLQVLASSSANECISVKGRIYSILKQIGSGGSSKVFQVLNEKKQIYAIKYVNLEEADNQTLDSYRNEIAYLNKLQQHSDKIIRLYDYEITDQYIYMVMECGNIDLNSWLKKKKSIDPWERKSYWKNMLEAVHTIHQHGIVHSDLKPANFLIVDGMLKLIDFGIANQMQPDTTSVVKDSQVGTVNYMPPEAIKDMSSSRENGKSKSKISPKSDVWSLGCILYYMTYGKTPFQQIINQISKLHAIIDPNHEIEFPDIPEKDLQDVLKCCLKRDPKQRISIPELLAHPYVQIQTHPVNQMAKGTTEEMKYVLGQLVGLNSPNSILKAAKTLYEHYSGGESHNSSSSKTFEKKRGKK
Chain of BMP-2-inducible protein kinase (Homo sapiens) (Q9NSY1 whole entry, looked up, the tested form may be a part): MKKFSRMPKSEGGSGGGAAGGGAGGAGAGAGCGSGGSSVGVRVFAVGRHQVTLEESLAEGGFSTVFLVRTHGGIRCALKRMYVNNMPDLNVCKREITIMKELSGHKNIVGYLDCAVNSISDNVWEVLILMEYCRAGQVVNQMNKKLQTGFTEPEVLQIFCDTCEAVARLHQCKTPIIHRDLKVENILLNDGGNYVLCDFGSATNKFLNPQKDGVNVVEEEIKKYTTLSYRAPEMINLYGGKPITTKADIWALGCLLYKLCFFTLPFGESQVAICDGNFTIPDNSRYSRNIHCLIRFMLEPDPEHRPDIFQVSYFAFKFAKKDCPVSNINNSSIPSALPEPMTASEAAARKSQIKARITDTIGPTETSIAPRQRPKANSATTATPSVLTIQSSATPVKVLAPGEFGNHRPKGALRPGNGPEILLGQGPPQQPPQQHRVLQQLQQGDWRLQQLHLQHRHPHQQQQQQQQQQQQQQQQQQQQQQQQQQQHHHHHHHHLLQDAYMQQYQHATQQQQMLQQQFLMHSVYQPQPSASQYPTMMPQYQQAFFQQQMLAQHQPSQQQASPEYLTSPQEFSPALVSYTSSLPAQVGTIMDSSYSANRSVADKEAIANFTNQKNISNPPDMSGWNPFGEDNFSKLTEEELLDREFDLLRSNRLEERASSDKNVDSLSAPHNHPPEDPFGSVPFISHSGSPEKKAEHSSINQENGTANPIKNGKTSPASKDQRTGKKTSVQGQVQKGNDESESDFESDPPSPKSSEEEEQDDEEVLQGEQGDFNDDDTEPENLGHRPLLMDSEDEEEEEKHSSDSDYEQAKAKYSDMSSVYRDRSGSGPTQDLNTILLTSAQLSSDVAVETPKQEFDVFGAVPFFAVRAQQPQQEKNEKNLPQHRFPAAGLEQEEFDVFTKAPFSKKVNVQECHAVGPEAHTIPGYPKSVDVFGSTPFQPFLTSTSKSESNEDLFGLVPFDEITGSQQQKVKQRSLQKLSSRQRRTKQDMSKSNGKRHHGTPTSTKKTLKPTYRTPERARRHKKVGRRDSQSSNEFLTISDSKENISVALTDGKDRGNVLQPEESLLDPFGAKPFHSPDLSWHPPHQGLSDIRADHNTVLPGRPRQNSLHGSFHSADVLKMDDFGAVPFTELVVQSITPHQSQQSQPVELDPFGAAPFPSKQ

As a reminder, the AUC(0-t) is exposure summed from dosing to a finite time, without extrapolation to infinity. Turning to `Cc1ccc(NC(=O)c2ccc(CN(CCN(C)C)C(=O)c3cccnc3)cc2)cc1Nc1nccc(-c2cccnc2)n1`, the Activity in data set [1] amounted to 96%; in data set [2], 73%; in data set [3], 81%; in [4], 95%; in data set [5] it was 74%; in data set [6] it was 99%. Besides, the Activity in data set [7] stood at 100%; in data set [8] it was 99%; in [9] it was 100%; in data set [10], 100%; in data set [12], 90%; in [13], 86%. Besides, the Activity in [14] was found to be 97%; in data set [15], 100%; in data set [16] it was 100%; in data set [18] it was 96%; in [19], 100%; in data set [20], 100%. Also, the Activity in data set [21] is 100%; in data set [22] it was 86%. Besides, in data set [11], the inhibition entry was “Dose-dependent effect”. In data set [17], this compound gave an AUC(0-t) of 103 ng·h/mL.
